Results reported in ChEMBL document CHEMBL1147086, “Composite synthetic lethal identification of membrane traffic inhibitors” (Proc Natl Acad Sci U S A, 2007).
pEC50: −log10 of the molar value. The source made the active and inactive calls. The calls are words filed in the database; no cut-off is given here.

What was measured:
Saccharomyces cerevisiae [1] = test: Growth inhibition of wild type yeast MDY326 assessed as cell growth at 25 uM; type: functional; parameters: scale not given: the % may be the effect or the level left
How it was run: (§1)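 Overnight cultures (pdr5Δ snq2Δ background) diluted to OD600 0.0003 in YPD, given serially diluted compound in 30-μl cultures, grown 18–24 h at 30°C humidified; OD490 read after vortexing; growth expressed as fold inhibition relative to the same strain with DMSO.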

Saccharomyces cerevisiae [2] = test: Growth inhibition of gga1/2 deficient yeast MDY327 cells assessed as cell growth at 25 uM relative to wild-type; type: functional; parameters: scale not given: the % may be the effect or the level left
Saccharomyces cerevisiae [3] = test: Growth inhibition of apl2/4 deficient yeast MDY334 cells assessed as cell growth at 25 uM relative to wild-type; type: functional; parameters: scale not given: the % may be the effect or the level left
Saccharomyces cerevisiae [4] = test: Effect on localization of chitin synthase Chs3p in CHS6 deficient yeast MDY335 assessed as induction of chitin bud scars at 25 uM by fluorescence microscopy; type: functional, organism-based
How it was run: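 chs6Δ cells (pdr5Δ snq2Δ background) grown overnight at 30°C in YPD with 25 μM compound or DMSO; cells mixed 1:1 with 2.5 mM calcofluor white in YPD for 10 min, washed twice, chitin rings scored by fluorescence microscopy.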

Saccharomyces cerevisiae [5] = test: Growth inhibition of yeast MDY330 carrying temperature sensitive allele of clathrin heavy chain gene assessed as cell growth at 25 uM relative to wild-type; type: functional; parameters: scale not given: the % may be the effect or the level left
Saccharomyces cerevisiae [6] = test: Toxicity against wild type yeast MDY326 assessed as 2 fold reduction of cell growth at 130 uM; type: organism-based; conditions: in vivo
Saccharomyces cerevisiae [7] = test: Growth inhibition of wild type yeast MDY326 cells upto 300 uM; type: functional, organism-based; how it was run: as §1
Saccharomyces cerevisiae [8] = test: Growth inhibition of AP1 deficient yeast MDY334 cells upto 300 uM; type: functional, organism-based; how it was run: as §1
Saccharomyces cerevisiae [9] = test: Inhibition of maturation of alpha-factor2 in wild type yeast MDY326 at 25 uM; type: functional, organism-based
How it was run: (§2)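 Cells treated overnight with 25 μM compound or DMSO in YPD to OD600 0.2, washed in SCMG with 50 μM compound, labeled 10 min with [35S]methionine, chased 30 min; α-factor immunoprecipitated from medium, SDS/PAGE and autoradiography.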

Saccharomyces cerevisiae [10] = test: Inhibition of maturation of alpha-factor2 in gga2delta containing yeast MDY380 at 25 uM; type: functional, organism-based; how it was run: as §2
Saccharomyces cerevisiae [11] = test: Toxicity against wild type yeast MDY326 assessed as 2 fold reduction of cell growth; type: organism-based; conditions: in vivo
How it was run: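 Wild-type cells (pdr5Δ snq2Δ) grown 18–24 h at 30°C in YPD with serially diluted compound; OD490 read; value is concentration giving 2-fold growth inhibition versus DMSO.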

Saccharomyces cerevisiae [12] = test: Toxicity against wild type yeast MDY326 assessed as 2 fold reduction of cell growth at 14 uM; type: organism-based; conditions: in vivo
How it was run: (§3)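 Wild-type strain MDY326 (pdr5Δ snq2Δ) diluted to OD600 0.0003 in YPD, compound serially diluted into 30 μl cultures, grown 18–24 h at 30°C humidified; OD490 read after vortexing, normalized to untreated/DMSO wells; value is the concentration producing 2-fold growth inhibition.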

Saccharomyces cerevisiae [13] = test: Toxicity against wild type yeast MDY326 assessed as 2 fold reduction of cell growth at 150 uM; type: organism-based; conditions: in vivo; how it was run: as §3
Saccharomyces cerevisiae [14] = test: Effect on maturation of alpha-factor2 in yeast MDY330 carrying temperature sensitive allele of clathrin heavy chain gene; type: functional, organism-based
How it was run: (§4)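 Yeast grown at 30°C to OD600 0.2 in YPD with compound (25 μM) or DMSO, washed twice in SCMG containing 50 μM compound, pulse-labeled 10 min with [35S]methionine (50 μCi per OD600), chased 30 min in YPD, stopped with NaF/NaN3 (10 mM final); secreted α-factor immunoprecipitated from medium, resolved by SDS/PAGE and autoradiography; DMSO-treated and wild-type (MDY326) cells as reference.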

Saccharomyces cerevisiae [15] = test: Effect on maturation of alpha-factor2 in gga2delta containing yeast MDY380; type: functional, organism-based; how it was run: as §4
Saccharomyces cerevisiae [16] = test: Prevention of maturation of carboxyl peptidase S in gga1/2 deficient yeast MDY327 assessed as delay in maturation at 25 uM by pulse-chase immunoprecipitation; type: functional, organism-based
How it was run: (§5)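 Cells grown overnight in YPD with 25 μM compound or DMSO, labeled 10 min with [35S]methionine, chase started by adding yeast extract/cysteine/methionine; CPS immunoprecipitated at chase points; precursor versus mature forms compared by SDS/PAGE and autoradiography.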

Saccharomyces cerevisiae [17] = test: Effect on maturation of carboxyl peptidase S in wild type yeast MDY326 assessed as delay in maturation at 25 uM by pulse-chase immunoprecipitation; type: functional; how it was run: as §5
Saccharomyces cerevisiae [18] = test: Degradation of Ste3p receptor in yeast MDY330 carrying temperature sensitive allele of clathrin heavy chain gene by pulse-chase immunoprecipitation; type: functional, organism-based
How it was run: (§6)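 Cells grown at 30°C to OD600 0.2 in YPD with DMSO or compound, washed twice in SCMG containing 50 μM compound, pulse-labeled 10 min with [35S]methionine (50 μCi per OD600), chased in YPD; samples stopped with NaF/NaN3 (10 mM final) at set chase points; Ste3p immunoprecipitated from lysates, SDS/PAGE and autoradiography.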

Saccharomyces cerevisiae [19] = test: Effect on maturation of alkaline phosphatase in wild type yeast SEY6210 at 25 uM by pulse-chase immunoprecipitation; type: functional, organism-based
How it was run: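 SEY6210 grown overnight with 25 μM compound or DMSO, pulse-labeled 5 min with [35S]methionine, chase started by adding yeast extract/cysteine/methionine; ALP immunoprecipitated from lysates at chase points; precursor and mature forms resolved by SDS/PAGE and autoradiography; apl6Δ strain run in parallel.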

Saccharomyces cerevisiae [20] = test: Growth inhibition of gga1/2delta containing yeast MDY327; type: functional, organism-based; how it was run: as §1
Saccharomyces cerevisiae [21] = test: Growth inhibition of gga1/2delta containing yeast MDY327 carrying wild type SNQ2 and PDR5 gene; type: functional, organism-based
Saccharomyces cerevisiae [22] = test: Degradation of Ste3p receptor in wild type yeast MDY326 cells by pulse-chase immunoprecipitation; type: functional, organism-based; how it was run: as §6
Saccharomyces cerevisiae [23] = test: Degradation of Ste3p receptor in gga2delta containing yeast MDY380 by pulse-chase immunoprecipitation; type: functional, organism-based; how it was run: as §6
Saccharomyces cerevisiae [24] = test: Toxicity against wild type yeast MDY326 assessed as 2 fold reduction of cell growth at 95 uM; type: organism-based; conditions: in vivo; how it was run: as §3

Compound	Activity (Saccharomyces cerevisiae [1]) [%]	Activity (Saccharomyces cerevisiae [2]) [%]	Activity (Saccharomyces cerevisiae [3]) [%]	Activity (Saccharomyces cerevisiae [4])	Activity (Saccharomyces cerevisiae [5]) [%]	further results
CC(C)Cc1ccc(C(C)C(=O)N/N=C/c2ccc(N(C)C)cc2)cc1 (stereo not drawn)	70	<50	70	inactive	70	
CC(=O)c1ccc(N2CCN(CC3CCCC3)CC2)cc1						Activity (Saccharomyces cerevisiae [6]): Toxic
O=C1/C(=C/c2ccc(O)cc2)SC(=S)N1C1CCCCC1	70	<50	50	inactive	<50	
O=C1NC(=O)/C(=C\c2cccc(Cl)c2Cl)S1	70	50	70	inactive	70	
O=C(Nc1ccccc1)c1ccccc1/N=C/c1cc(Br)ccc1O	70	50	50	inactive	70	
CC(=O)c1ccc(N2CCN(Cc3ccco3)CC2)cc1	70	50	70	Active	50	Activity (Saccharomyces cerevisiae [7]): inactive; Activity (Saccharomyces cerevisiae [8]): inactive; Activity (Saccharomyces cerevisiae [9]): inactive; Activity (Saccharomyces cerevisiae [10]): Active
Cc1cc(O)c(C(C)C)cc1NS(=O)(=O)c1ccc(Cl)cc1	70	50	70	inactive	70	
CCN1CCN(c2ccc(C(C)=O)cc2F)CC1						Activity (Saccharomyces cerevisiae [11]): Non-toxic
CC(=O)c1ccc(N2CCN(Cc3cccc(Cl)c3Cl)CC2)cc1						Activity (Saccharomyces cerevisiae [12]): Toxic
CC(=O)c1ccc(N2CCN(Cc3cc(F)ccc3F)CC2)cc1	70	<50	70	Active	50	Activity (Saccharomyces cerevisiae [9]): inactive; Activity (Saccharomyces cerevisiae [10]): Active
CCn1c2ccccc2c2cc(CNC3CCCC3)ccc21	70	<50	70	inactive	70	
COC(=O)c1ccccc1/N=C/c1c(O)c(Br)cc2oc3c(c12)CCCC3	70	<50	50	inactive	<50	
CC(=O)c1ccc(N2CCN(Cc3ccccc3F)CC2)cc1						Activity (Saccharomyces cerevisiae [13]): Toxic
CC(=O)c1ccc(N2CCN(Cc3ccccc3)CC2)cc1						Activity (Saccharomyces cerevisiae [11]): Non-toxic
COC(=O)Oc1c(Br)c(C)c2oc(=O)sc2c1Br	70	<50	70	inactive	70	
COc1ccc(CN2CCN(Cc3cc(Br)ccc3O)CC2)cc1						Activity (Saccharomyces cerevisiae [14]): inactive; Activity (Saccharomyces cerevisiae [15]): inactive
CC(=O)c1ccc(N2CCN(Cc3cccc(F)c3F)CC2)cc1						Activity (Saccharomyces cerevisiae [13]): Toxic

Compound	Activity (Saccharomyces cerevisiae [1]) [%]	Activity (Saccharomyces cerevisiae [2]) [%]	Activity (Saccharomyces cerevisiae [3]) [%]	Activity (Saccharomyces cerevisiae [4])	Activity (Saccharomyces cerevisiae [5]) [%]	further results
C/C=C(\C)CN1CCN(c2ccc(C(=O)O)cc2)CC1						Activity (Saccharomyces cerevisiae [11]): Non-toxic
C/C=C(\C)CN1CCN(c2ccc(C(C)=O)cc2)CC1	70	<50	70	Active	50	Activity (Saccharomyces cerevisiae [16]): Active; Activity (Saccharomyces cerevisiae [7]): inactive; Activity (Saccharomyces cerevisiae [17]): <2; Activity (Saccharomyces cerevisiae [8]): inactive; Activity (Saccharomyces cerevisiae [18]): inactive; Activity (Saccharomyces cerevisiae [19]): inactive; pEC50 (Saccharomyces cerevisiae [20]): 5.40; Activity (Saccharomyces cerevisiae [9]): inactive; Activity (Saccharomyces cerevisiae [10]): Active; Activity (Saccharomyces cerevisiae [21]): Active; Activity (Saccharomyces cerevisiae [22]): inactive; Activity (Saccharomyces cerevisiae [11]): Non-toxic; Activity (Saccharomyces cerevisiae [23]): inactive
CC(=O)c1ccc(N2CCN(CC3CC3)CC2)cc1						Activity (Saccharomyces cerevisiae [11]): Non-toxic
CC(=O)c1ccc(N2CCN(Cc3cccc(F)c3)CC2)cc1						Activity (Saccharomyces cerevisiae [24]): Toxic
c1ccc(CN2CCC(NCC(c3ccccc3)c3ccccc3)CC2)cc1	70	<50	70	inactive	70	
CC(=O)c1ccc(N2CCN(Cc3ccsc3)CC2)cc1						Activity (Saccharomyces cerevisiae [11]): Non-toxic
CC(=O)c1ccc(N2CCN(Cc3ccc(Cl)cc3)CC2)cc1						Activity (Saccharomyces cerevisiae [11]): Non-toxic
CC(=O)c1ccc(N2CCN(CC3=CCCCC3)CC2)cc1						Activity (Saccharomyces cerevisiae [13]): Toxic
CC(=O)c1ccc(N2CCN(Cc3cccs3)CC2)cc1						Activity (Saccharomyces cerevisiae [11]): Non-toxic
Cc1cc(S)n(-c2ccccc2)n1	70	<50	50	inactive	50	
CC(=O)c1ccc(N2CCN(Cc3ccccc3C(F)(F)F)CC2)cc1						Activity (Saccharomyces cerevisiae [11]): Non-toxic
C/C=C(\C)CN1CCN(c2ccc(C(=O)OCC)cc2)CC1						Activity (Saccharomyces cerevisiae [11]): Non-toxic
O=C1/C(=C\c2ccc(-c3cccc(Cl)c3)o2)SC(=S)N1CCS(=O)(=O)O						Activity (Saccharomyces cerevisiae [14]): inactive; Activity (Saccharomyces cerevisiae [15]): inactive
Cl.N=c1n(Cc2ccccc2)c2ccccc2n1CC(O)COc1ccccc1 (stereo not drawn)	70	<50	50	inactive	50	
COc1ccc(CNC2C3CC4CC(C3)CC2C4)c2ccccc12 (stereo not drawn)	70	<50	70	inactive	70	
O=C(N/N=C/c1c[nH]c2ccccc12)c1cc(-c2ccc(Cl)cc2)n[nH]1	70	<50	70	inactive	70	
CC1(C(=O)NC(=S)NNC(=O)c2cccnc2)CCCCC1	70	<50	70	inactive	70	
